Here are results for 3 molecules from publication PMC4535313 (Bioorganic & medicinal chemistry letters, 2014).

Data set [1] can be described thus: Metabolic stability in rat microsomes. It counts as in vitro ADME.
For data set [2], the target named is PLD2 (Homo sapiens, UniProt O14939). As to conditions: recently reported inhibitors, Fig. 1; cited from earlier work.
Data set [3] deals with T1, PLD1 (Homo sapiens, UniProt Q13393).
T1 sequence (Q13393 1-1074): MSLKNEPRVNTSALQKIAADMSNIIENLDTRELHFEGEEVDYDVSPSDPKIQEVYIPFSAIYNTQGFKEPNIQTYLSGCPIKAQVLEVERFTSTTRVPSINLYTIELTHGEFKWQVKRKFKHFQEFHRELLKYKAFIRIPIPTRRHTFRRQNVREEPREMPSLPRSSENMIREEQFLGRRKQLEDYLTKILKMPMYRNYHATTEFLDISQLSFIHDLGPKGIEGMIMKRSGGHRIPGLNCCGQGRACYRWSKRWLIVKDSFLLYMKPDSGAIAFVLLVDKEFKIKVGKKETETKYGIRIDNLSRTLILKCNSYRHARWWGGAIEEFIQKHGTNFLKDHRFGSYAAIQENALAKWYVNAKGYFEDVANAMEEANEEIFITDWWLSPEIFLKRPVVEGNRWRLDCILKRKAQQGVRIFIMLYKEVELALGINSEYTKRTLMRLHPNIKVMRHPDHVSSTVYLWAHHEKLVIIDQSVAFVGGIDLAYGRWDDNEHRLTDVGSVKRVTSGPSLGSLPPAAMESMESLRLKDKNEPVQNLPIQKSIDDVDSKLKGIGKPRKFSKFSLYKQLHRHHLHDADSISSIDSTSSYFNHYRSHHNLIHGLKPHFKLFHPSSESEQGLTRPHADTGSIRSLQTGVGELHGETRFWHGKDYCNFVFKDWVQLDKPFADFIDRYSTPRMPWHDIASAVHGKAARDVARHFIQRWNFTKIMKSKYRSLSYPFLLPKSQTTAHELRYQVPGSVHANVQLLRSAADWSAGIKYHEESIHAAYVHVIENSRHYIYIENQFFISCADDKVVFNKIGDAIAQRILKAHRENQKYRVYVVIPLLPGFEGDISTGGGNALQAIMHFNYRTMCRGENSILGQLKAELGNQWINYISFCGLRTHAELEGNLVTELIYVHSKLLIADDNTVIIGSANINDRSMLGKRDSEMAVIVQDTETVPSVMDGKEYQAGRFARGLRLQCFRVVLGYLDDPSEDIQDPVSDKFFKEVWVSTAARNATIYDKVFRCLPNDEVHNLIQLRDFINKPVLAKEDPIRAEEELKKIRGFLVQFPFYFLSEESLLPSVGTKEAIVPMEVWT
Nature of the data set: Cellular PLD1 assay with Calu-1 cells. Type of data set: cell-based. In a few lines:
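Calu-1 cells used for cell-based PLD1 inhibition readout. Each IC50 determined in triplicate.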

PLD2, sequence (O14939 whole entry, species assumed): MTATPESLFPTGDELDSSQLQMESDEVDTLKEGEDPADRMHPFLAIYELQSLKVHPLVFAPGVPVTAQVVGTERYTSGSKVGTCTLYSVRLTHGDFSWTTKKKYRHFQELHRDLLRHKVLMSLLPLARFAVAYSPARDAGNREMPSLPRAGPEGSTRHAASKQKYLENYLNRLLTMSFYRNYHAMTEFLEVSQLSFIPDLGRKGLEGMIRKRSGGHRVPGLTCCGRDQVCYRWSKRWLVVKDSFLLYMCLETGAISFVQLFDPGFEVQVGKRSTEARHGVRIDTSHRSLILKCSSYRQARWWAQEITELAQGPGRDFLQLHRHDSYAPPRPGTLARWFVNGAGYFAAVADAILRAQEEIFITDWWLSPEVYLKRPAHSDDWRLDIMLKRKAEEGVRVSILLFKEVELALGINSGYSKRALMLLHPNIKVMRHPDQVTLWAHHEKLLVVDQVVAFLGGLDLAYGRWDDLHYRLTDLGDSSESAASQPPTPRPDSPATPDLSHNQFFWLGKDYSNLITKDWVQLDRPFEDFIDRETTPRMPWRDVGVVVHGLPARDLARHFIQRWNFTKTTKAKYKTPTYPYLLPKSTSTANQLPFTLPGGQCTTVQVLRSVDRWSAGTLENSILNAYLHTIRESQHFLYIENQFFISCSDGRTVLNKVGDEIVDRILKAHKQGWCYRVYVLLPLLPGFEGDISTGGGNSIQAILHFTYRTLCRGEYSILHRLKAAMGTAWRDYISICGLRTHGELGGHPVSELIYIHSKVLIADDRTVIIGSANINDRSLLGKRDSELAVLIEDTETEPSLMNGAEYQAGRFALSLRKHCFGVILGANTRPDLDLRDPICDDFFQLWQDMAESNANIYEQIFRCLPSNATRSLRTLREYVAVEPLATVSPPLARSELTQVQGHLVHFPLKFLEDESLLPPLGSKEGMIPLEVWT

Take `CC1CC(n2c(=O)[nH]c3ccccc32)CCN1CCNC(=O)c1ccc(F)cc1` (stereo not drawn) [compound 9]: the Clhep in data set [1] is on record as 70 mL/min/kg. Take `O=C(NCCN1CCC2(CC1)C(=O)NCN2c1cccc(F)c1)c1ccc(F)c(F)c1` [compound 4]: in data set [2], the “fold PLD2 selective” value is given as 53 fold. In turn, `CC(CNC(=O)c1ccc(F)c(F)c1)N1CCC2(CC1)C(=O)NCN2c1ccccc1` (stereo not drawn) [8f] showed an IC50 in data set [3] of approximately 1000 nM.

What is called IC50 is the concentration at which inhibition is half-maximal.
